# Active and inactive are the calls of the source. The rule behind the calls is not given here.
# Tests used:
# Hordeum vulgare [1] = experiment: Inhibition of Hordeum vulgare (barley) seed germination at 20 degC at 90 uM (reference value: 0%); format: functional
# Avena fatua [2] = experiment: Inhibition of Avena fatua seed germination at 20 degC at 100 uM (reference value: 0%); format: functional
# Triticum aestivum [3] = experiment: Inhibition of Triticum aestivum (wheat) seed germination at 20 degC at 320 uM (reference value: 0%); format: functional
# Triticum aestivum [4] = experiment: Inhibition of Triticum aestivum (wheat) seed germination at 20 degC at 640 uM (reference value: 0%); format: functional
# Avena sativa [5] = experiment: Inhibition of Avena sativa seed germination at 20 degC at 60 uM (reference value: 0%); format: functional
# Hordeum vulgare [6] = experiment: Inhibition of Hordeum vulgare (barley) seed germination at 20 degC at 640 uM (reference value: 0%); format: functional
# Triticum aestivum [7] = experiment: Inhibition of Triticum aestivum (wheat) seed germination at 20 degC at 60 uM (reference value: 0%); format: functional
# Avena sterilis [8] = experiment: Enhancement of Avena sterilis root growth at 20 degC and 12 hr photoperiod at 10 to 30 uM; format: functional, organism-based
# In short: (§1)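 Pregerminated seeds were exposed in tubes to aqueous metabolite and kept in a growth chamber at 20 °C with a 12-h photoperiod. Main root length was measured after 120 h.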
# Hordeum vulgare [9] = experiment: Inhibition of Hordeum vulgare (barley) seed germination at 20 degC at 70 uM (reference value: 0%); format: functional
# Triticum aestivum [10] = experiment: Phytotoxicity against Triticum aestivum (wheat) root growth at 20 degC and 12 hr photoperiod at 1000 uM; format: organism-based; conditions: in vivo
# Avena fatua [11] = experiment: Inhibition of Avena fatua seed germination at 20 degC at 640 uM (reference value: 0%); format: functional
# Avena fatua [12] = experiment: Inhibition of Avena fatua seed germination at 20 degC at 60 uM (reference value: 0%); format: functional
# Avena sativa [13] = experiment: Inhibition of Avena sativa seed germination at 20 degC at 80 uM (reference value: 0%); format: functional
# Avena sterilis [14] = experiment: Phytotoxicity against Avena sterilis root growth at 20 degC and 12 hr photoperiod at 1000 uM; format: organism-based; conditions: in vivo
# Triticum aestivum [15] = experiment: Enhancement of Triticum aestivum (wheat) root growth at 20 degC and 12 hr photoperiod at 10 to 30 uM; format: functional, organism-based; in short: as §1
# Avena fatua [16] = experiment: Inhibition of Avena fatua seed germination at 20 degC at 90 uM (reference value: 0%); format: functional
# Avena sativa [17] = experiment: Inhibition of Avena sativa seed germination at 20 degC at 90 uM (reference value: 0%); format: functional
# Avena sterilis [18] = experiment: Effect on chlorophyll content in Avena sterilis assessed as chlorophyll dissipation rate at 20 degC and […] at 320 uM relative to control; format: ADME, organism-based; conditions: in vivo
# In short: (§2)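 Leaf sections were treated with 320 µM metabolite and incubated in the dark at 20 °C, with 16 tubes per treatment. Every 12 h, segments from one tube were split into four tubes and extracted in DMSO at 65 °C for 30 min. Extracts were read at A665, tissue was dried at 105 °C and weighed, and chlorophyll was expressed as A665 per g dry weight.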
# Avena sativa [19] = experiment: Effect on chlorophyll content in Avena sativa assessed as chlorophyll dissipation rate at 20 degC and 12 hr photoperiod at 320 uM relative to control; format: ADME, organism-based; conditions: in vivo; in short: as §2
# Hordeum vulgare [20] = experiment: Effect on chlorophyll content in Hordeum vulgare (barley) assessed as chlorophyll dissipation rate at 20 degC and 12 hr photoperiod at 320 uM relative to control; format: ADME, organism-based; conditions: in vivo; in short: as §2
# Hordeum vulgare [21] = experiment: Phytotoxicity against Hordeum vulgare (barley) root growth at 20 degC and 12 hr photoperiod at 1000 uM; format: organism-based; conditions: in vivo
# Avena sativa [22] = experiment: Inhibition of Avena sativa root growth at 20 degC and 12 hr photoperiod at > 51 uM; format: functional, organism-based; in short: as §1
# Triticum aestivum [23] = experiment: Inhibition of Triticum aestivum (wheat) seed germination at 20 degC at 90 uM (reference value: 0%); format: functional
# Triticum aestivum [24] = experiment: Effect on chlorophyll content in Triticum aestivum (wheat) assessed as chlorophyll dissipation rate at 20 degC and 12 hr photoperiod at 320 uM relative to control; format: ADME, organism-based; conditions: in vivo; in short: as §2
# Hordeum vulgare [25] = experiment: Inhibition of Hordeum vulgare (barley) seed germination at 20 degC at 200 uM (reference value: 0%); format: functional
# Hordeum vulgare [26] = experiment: Inhibition of Hordeum vulgare (barley) seed germination at 20 degC at 100 uM (reference value: 0%); format: functional
# Avena fatua [27] = experiment: Inhibition of Avena fatua root growth at 20 degC and 12 hr photoperiod at > 51 uM; format: functional, organism-based; in short: as §1
# Triticum aestivum [28] = experiment: Inhibition of Triticum aestivum (wheat) seed germination at 20 degC at 80 uM (reference value: 0%); format: functional
# Avena sterilis [29] = experiment: Inhibition of Avena sterilis root growth at 20 degC and 12 hr photoperiod at 31 to 50 uM; format: functional, organism-based; in short: as §1
# Hordeum vulgare [30] = experiment: Inhibition of Hordeum vulgare (barley) seed germination at 20 degC at 10 to 50 uM (reference value: 0%); format: functional
# Triticum aestivum [31] = experiment: Inhibition of Triticum aestivum (wheat) seed germination at 20 degC at 100 uM (reference value: 0%); format: functional
# Avena sterilis [32] = experiment: Inhibition of Avena sterilis seed germination at 20 degC at 640 uM (reference value: 0%); format: functional
# Avena sativa [33] = experiment: Inhibition of Avena sativa root growth at 20 degC and 12 hr photoperiod at 31 to 50 uM; format: functional, organism-based; in short: as §1
# Avena sativa [34] = experiment: Enhancement of Avena sativa root growth at 20 degC and 12 hr photoperiod at 10 to 30 uM; format: functional, organism-based; in short: as §1
# Triticum aestivum [35] = experiment: Inhibition of Triticum aestivum (wheat) root growth at 20 degC and 12 hr photoperiod at > 51 uM; format: functional, organism-based
smiles,measurement,setting,value
"C[C@@H]1CCC(=O)/C=C/C(=O)O[C@H](C)CCC(=O)/C=C/C(=O)O1 [(8R,16R)-(-)-pyrenophorin]",inhibition at 90 µM,Hordeum vulgare [1],88.2%
same,inhibition at 100 µM,Avena fatua [2],95.3%
same,inhibition at 320 µM,Triticum aestivum [3],98%
same,inhibition at 640 µM,Triticum aestivum [4],100%
same,inhibition at 60 µM,Avena sativa [5],14.5%
same,inhibition at 640 µM,Hordeum vulgare [6],100%
same,inhibition at 60 µM,Triticum aestivum [7],12.4%
same,Activity,Avena sterilis [8],Active
same,inhibition at 70 µM,Hordeum vulgare [9],67.5%
same,Activity,Triticum aestivum [10],Non-toxic
same,inhibition at 640 µM,Avena fatua [11],100%
same,inhibition at 60 µM,Avena fatua [12],12.5%
same,inhibition at 80 µM,Avena sativa [13],82.6%
same,Activity,Avena sterilis [14],Non-toxic
same,Activity,Triticum aestivum [15],Active
same,inhibition at 90 µM,Avena fatua [16],87.8%
same,inhibition at 90 µM,Avena sativa [17],89%
same,Ratio,Avena sterilis [18],1.4
same,Ratio,Avena sativa [19],1.4
same,Ratio,Hordeum vulgare [20],1.4
same,Activity,Hordeum vulgare [21],Non-toxic
same,inhibition,Avena sativa [22],Active
same,inhibition at 90 µM,Triticum aestivum [23],86.2%
same,Ratio,Triticum aestivum [24],1.4
same,inhibition at 200 µM,Hordeum vulgare [25],99%
same,inhibition at 100 µM,Hordeum vulgare [26],95.4%
same,inhibition,Avena fatua [27],Active
same,inhibition at 80 µM,Triticum aestivum [28],81.4%
same,inhibition,Avena sterilis [29],inactive
same,inhibition (INH),Hordeum vulgare [30],0%
same,inhibition at 100 µM,Triticum aestivum [31],90.8%
same,inhibition at 640 µM,Avena sterilis [32],100%
same,inhibition,Avena sativa [33],inactive
same,Activity,Avena sativa [34],Active
same,inhibition,Triticum aestivum [35],Active

# Reference: ChEMBL document CHEMBL3046036, “Bioactivity of the fungal metabolite (8R,16R)-(-)-pyrenophorin on graminaceous plants” (J Agric Food Chem, 2005)
